Measurements collected from several papers.
Each line is one published result; the experiments were not run side by side.
Cell line: SK-OV-3

Structure (SMILES)	assay	setting	measurement	value
Cc1ccc(-c2ccc(O)cc2)c(C(=C2C=CC(=O)C=C2)c2ccc(O)cc2)c1C#Cc1ccc(O)cc1	cell growth or viability, MTT	48 h	IC50	18.6 µM
CCN1CCN(Cc2ccc(Nc3ncc(F)c(-c4cc(F)c5nc(C)n(C(C)C)c5c4)n3)nc2)CC1	cell growth or viability, CCK-8	–	IC50	1.62 µM
NC(=O)c1cccc2cn(-c3ccc([C@@H]4CCCNC4)cc3)nc12	colony formation	–	IC50	5.34 µM
OCc1ccc2c(c1C#Cc1ccc(O)cc1)C(c1ccc(O)cc1)(c1ccc(O)cc1)c1cc(O)ccc1-2	cell growth or viability, MTT	48 h	IC50	> 50 µM
COc1ccc(C(=O)/C=C/c2ccccc2Br)cc1S(N)(=O)=O	cell growth or viability, SRB	48 h	GI50	12.9 µM
CC(=O)OC[C@H]1O[C@@H]([S-])[C@H](OC(C)=O)[C@@H](OC(C)=O)[C@@H]1OC(C)=O.CCP(CC)CC.[Au+]	cell growth or viability, resazurin	–	IC50	2.67 µM
COc1cc(-c2ccc(-c3ccc(C(=N)N)nc3)s2)cc(OC)c1OC	cell growth or viability, SRB	–	GI50	13.1 µM
COc1ccc(C(=O)/C=C/c2ccc(Cl)c(Cl)c2)cc1S(N)(=O)=O	cell growth or viability, SRB	48 h	GI50	5.5 µM
COc1cccc2c1C(=O)c1c(O)c3c(c(O)c1C2=O)C[C@@](O)(C(=O)CO)C[C@@H]3O[C@H]1C[C@H](N)[C@H](O)[C@H](C)O1	cell growth or viability, SRB	–	IC50	25.8 µM
S=C([S][Au-][P+](CCCCCC[P+]([Au-][S]C(=S)n1cccn1)(c1ccccc1)c1ccccc1)(c1ccccc1)c1ccccc1)n1cccn1	cell growth or viability	–	GI50	2.06 µM
C[C@]12CC[C@@H]3c4ccc(O)cc4CC[C@H]3[C@@H]1CC[C@@H]2O	cell growth or viability, ATP luminescence	72 h	EC90	56.8 µM
COc1cc(CNC(=O)CCCC/C=C/C(C)C)ccc1OCc1cn(-c2ccc(C#N)cc2)nn1	cell growth or viability, SRB	–	IC50	32.5 µM
COc1ccc(C(=O)/C=C/c2cccc(Br)c2)cc1S(N)(=O)=O	cell growth or viability, SRB	48 h	GI50	4.1 µM
CC(C)C[C@H](NC(=O)[C@H](Cc1ccccc1)NC(=O)c1cnccn1)B(O)O	cell growth or viability, ATP luminescence	–	IC50	0.025 µM
COc1ccc(C(=O)/C=C/c2ccc3ccccc3c2)cc1S(N)(=O)=O	cell growth or viability, SRB	48 h	GI50	4.9 µM
O=C1Nc2ccccc2C1=NNc1nnc2n1N=C(c1ccccc1)CS2	cell growth or viability, SRB	10 µM	inhibition	11%
COc1ccc(C(=O)/C=C/c2cccnc2)cc1S(N)(=O)=O	cell growth or viability, SRB	48 h	GI50	16.6 µM
COc1ccc(-c2ccc(-c3ccc(C(=N)N)nc3)s2)cc1	cell growth or viability, SRB	–	GI50	1.7 µM
